Laboratory results taken from ChEMBL document CHEMBL4406806, “Design, Synthesis, and Characterization of Ogerin-Based Positive Allosteric Modulators for G Protein-Coupled Receptor 68 (GPR68)” (J Med Chem, 2019).
Activity calls are given as the source filed them. No cut-off for these calls is given here.

Experiments:
[1] = target: G-protein coupled receptor 68 (Homo sapiens) (UniProt Q15743); assay: Positive allosteric modulation of human GPR68 expressed in HEK293T cells co-expressing Gs assessed as stimulation of proton-mediated cAMP production by measuring efficacy cooperativity in HBSS buffer containing pH 6.8 to 8.2 HEPES/pH 8.3 to 8.6 TAPS measured after 20 to 30 mins in presence of PDE inhibitor Ro 20-1724 by luciferase-glo reporter gene assay; format: functional, cell-based
G-protein coupled receptor 68 (Homo sapiens), sequence (Q15743 whole entry): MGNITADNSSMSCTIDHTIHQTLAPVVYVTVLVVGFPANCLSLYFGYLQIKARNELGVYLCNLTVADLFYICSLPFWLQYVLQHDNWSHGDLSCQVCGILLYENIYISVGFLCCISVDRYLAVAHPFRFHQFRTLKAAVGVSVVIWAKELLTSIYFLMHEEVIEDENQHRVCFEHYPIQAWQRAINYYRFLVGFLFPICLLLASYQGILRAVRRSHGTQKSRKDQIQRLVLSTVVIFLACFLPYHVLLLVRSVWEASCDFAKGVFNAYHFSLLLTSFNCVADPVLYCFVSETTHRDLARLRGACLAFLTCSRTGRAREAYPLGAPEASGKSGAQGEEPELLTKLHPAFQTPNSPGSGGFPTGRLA
In short: (§1)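 Transient co-transfection of HEK293T with receptor and GloSensor plasmids using PEI, overnight, then replated in DMEM + 1% dFBS for 6–24 h. Luciferin 3.5 mM loaded for 1 h at 37 °C in HBSS/20 mM TAPS, pH 8.40. Proton series: Ca/Mg-free HBSS with MES (pH 5.60–6.70), HEPES (6.80–8.20) or TAPS (8.30–8.60), plus 10 μM Ro 20-1724. BSA 1 mg/mL added where solubility required. Luminescence read at 20–30 min. At least six 16-point proton curves across modulator concentrations, quadruplicate, ≥3 independent assays.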

[2] = target: G-protein coupled receptor 68 (Mus musculus) (UniProt Q8BFQ3); assay: Positive allosteric modulation of mouse GPR68 expressed in HEK293T cells co-expressing Gs assessed as stimulation of proton-mediated cAMP production by measuring allosteric index in HBSS buffer containing pH 6.8 to 8.2 HEPES/pH 8.3 to 8.6 TAPS measured after 20 to 30 mins in presence of PDE inhibitor Ro 20-1724 by luciferase-glo reporter gene assay; format: functional, cell-based
G-protein coupled receptor 68 (Mus musculus), sequence (Q8BFQ3 whole entry): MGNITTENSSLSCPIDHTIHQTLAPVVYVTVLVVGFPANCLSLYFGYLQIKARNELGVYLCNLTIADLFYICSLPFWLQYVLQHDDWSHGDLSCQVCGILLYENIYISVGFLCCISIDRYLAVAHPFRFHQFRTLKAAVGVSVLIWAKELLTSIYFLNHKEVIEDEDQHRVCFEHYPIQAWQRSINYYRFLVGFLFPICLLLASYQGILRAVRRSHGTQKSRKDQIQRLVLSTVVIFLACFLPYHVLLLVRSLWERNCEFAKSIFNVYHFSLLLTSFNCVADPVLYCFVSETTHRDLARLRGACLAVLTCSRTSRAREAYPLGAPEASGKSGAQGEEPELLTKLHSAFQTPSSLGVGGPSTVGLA
In short: (§2)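 α, β and KB obtained by fitting proton responses with and without modulator to the standard allosteric operational model. Overall index is log(αβ/KB). Values are mean ± SEM from ≥3 independent assays, each run in triplicate or quadruplicate.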

[3] = target: G-protein coupled receptor 68 (Mus musculus) (UniProt Q8BFQ3); assay: Positive allosteric modulation of mouse GPR68 expressed in HEK293T cells co-expressing Gs assessed as stimulation of proton-mediated cAMP production by measuring efficacy cooperativity in HBSS buffer containing pH 6.8 to 8.2 HEPES/pH 8.3 to 8.6 TAPS measured after 20 to 30 mins in presence of PDE inhibitor Ro 20-1724 by luciferase-glo reporter gene assay; format: functional, cell-based; in short: as §2
[4] = target: G-protein coupled receptor 68 (Homo sapiens) (UniProt Q15743); assay: Positive allosteric modulation of human GPR68 expressed in HEK293T cells co-expressing Gs assessed as stimulation of proton-mediated cAMP production in HBSS buffer containing pH 6.8 to 8.2 HEPES/pH 8.3 to 8.6 TAPS measured after 20 to 30 mins in presence of PDE inhibitor Ro 20-1724 by luciferase-glo reporter gene assay; format: functional, cell-based; in short: as §1
[5] = target: G-protein coupled receptor 68 (Homo sapiens) (UniProt Q15743); assay: Positive allosteric modulation of human GPR68 expressed in HEK293T cells co-expressing Gs assessed as stimulation of proton-mediated cAMP production by measuring allosteric affinity cooperativity in HBSS buffer containing pH 6.8 to 8.2 HEPES/pH 8.3 to 8.6 TAPS measured after 20 to 30 mins in presence of PDE inhibitor Ro 20-1724 by luciferase-glo reporter gene assay; format: functional, cell-based; in short: as §1
[6] = target: G-protein coupled receptor 68 (Mus musculus) (UniProt Q8BFQ3); assay: Positive allosteric modulation of mouse GPR68 expressed in HEK293T cells co-expressing Gs assessed as stimulation of proton-mediated cAMP production by measuring allosteric affinity cooperativity in HBSS buffer containing pH 6.8 to 8.2 HEPES/pH 8.3 to 8.6 TAPS measured after 20 to 30 mins in presence of PDE inhibitor Ro 20-1724 by luciferase-glo reporter gene assay; format: functional, cell-based; in short: as §2
[7] = target: G-protein coupled receptor 68 (Homo sapiens) (UniProt Q15743); assay: Positive allosteric modulation of human GPR68 expressed in HEK293T cells co-expressing Gs assessed as stimulation of proton-mediated cAMP production by measuring allosteric index in HBSS buffer containing pH 6.8 to 8.2 HEPES/pH 8.3 to 8.6 TAPS measured after 20 to 30 mins in presence of PDE inhibitor Ro 20-1724 by luciferase-glo reporter gene assay; format: functional, cell-based; in short: as §1
[8] = target: G-protein coupled receptor 68 (Homo sapiens) (UniProt Q15743); assay: Positive allosteric modulation of human GPR68 expressed in HEK293T cells co-expressing Gs assessed as stimulation of proton-mediated cAMP production by measuring allosteric binding affinity in HBSS buffer containing pH 6.8 to 8.2 HEPES/pH 8.3 to 8.6 TAPS measured after 20 to 30 mins in presence of PDE inhibitor Ro 20-1724 by luciferase-glo reporter gene assay; format: functional, cell-based; in short: as §1
[9] = target: G-protein coupled receptor 65 (Homo sapiens) (UniProt Q8IYL9); assay: Positive allosteric modulation of human GPR65 expressed in HEK293T cells co-expressing Gs assessed as stimulation of proton-mediated cAMP production at higher concentration in HBSS buffer containing pH 6.8 to 8.2 HEPES/pH 8.3 to 8.6 TAPS measured after 20 to 30 mins in presence of PDE inhibitor Ro 20-1724 by luciferase-glo reporter gene assay; format: functional, cell-based; in short: as §1
G-protein coupled receptor 65 (Homo sapiens), sequence (Q8IYL9 whole entry): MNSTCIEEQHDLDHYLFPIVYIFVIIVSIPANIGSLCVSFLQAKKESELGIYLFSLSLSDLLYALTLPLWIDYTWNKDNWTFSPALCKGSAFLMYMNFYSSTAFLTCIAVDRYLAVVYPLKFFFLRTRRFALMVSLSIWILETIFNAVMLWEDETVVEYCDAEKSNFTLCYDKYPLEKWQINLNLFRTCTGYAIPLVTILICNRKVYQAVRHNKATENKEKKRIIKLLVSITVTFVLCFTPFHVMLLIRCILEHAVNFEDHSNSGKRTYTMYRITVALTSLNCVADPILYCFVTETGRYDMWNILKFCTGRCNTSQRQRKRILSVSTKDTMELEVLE

[10] = target: T1, 5-hydroxytryptamine receptor 2B (Homo sapiens, UniProt P41595); assay: Antagonist activity at human 5HT2B receptor expressed in Flp-In-HEK cells co-expressing Gq assessed as inhibition of 5HT-induced stimulation of calcium mobilization preincubated for 10 mins followed by 5HT addition by fluo-4 calcium dye-based FLIPR assay; format: functional, cell-based
T1 sequence (P41595 whole entry): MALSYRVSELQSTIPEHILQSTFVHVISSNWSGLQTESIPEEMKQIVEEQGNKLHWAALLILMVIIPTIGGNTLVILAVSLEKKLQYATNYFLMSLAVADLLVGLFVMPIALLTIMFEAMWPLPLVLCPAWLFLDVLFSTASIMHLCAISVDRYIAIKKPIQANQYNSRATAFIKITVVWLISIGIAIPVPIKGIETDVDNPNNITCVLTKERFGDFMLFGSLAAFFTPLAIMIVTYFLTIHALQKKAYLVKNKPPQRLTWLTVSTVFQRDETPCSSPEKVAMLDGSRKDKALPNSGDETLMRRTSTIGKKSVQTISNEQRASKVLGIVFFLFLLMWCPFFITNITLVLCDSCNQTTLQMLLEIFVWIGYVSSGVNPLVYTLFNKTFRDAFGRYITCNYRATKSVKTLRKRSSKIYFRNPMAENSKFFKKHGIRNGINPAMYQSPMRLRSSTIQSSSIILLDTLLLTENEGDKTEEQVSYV

[11] = target: T2, Atypical chemokine receptor 3 (Homo sapiens, UniProt P25106); assay: Agonist activity at human ACKR3 expressed in HTLA cells assessed as stimulation of beta-arrestin recruitment at 1 uM incubated for 16 to 20 hrs by bright-glo luminescence assay; format: cell-based
T2 sequence (P25106 whole entry): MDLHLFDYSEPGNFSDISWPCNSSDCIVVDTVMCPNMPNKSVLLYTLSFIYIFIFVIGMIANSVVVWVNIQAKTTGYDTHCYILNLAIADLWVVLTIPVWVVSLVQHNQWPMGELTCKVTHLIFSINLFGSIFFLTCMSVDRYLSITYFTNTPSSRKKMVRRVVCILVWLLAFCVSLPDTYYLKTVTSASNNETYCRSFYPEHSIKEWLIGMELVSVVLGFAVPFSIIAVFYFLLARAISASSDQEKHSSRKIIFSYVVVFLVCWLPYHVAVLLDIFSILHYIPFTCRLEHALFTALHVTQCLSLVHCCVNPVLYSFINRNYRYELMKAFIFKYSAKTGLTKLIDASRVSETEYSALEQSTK

[12] = target: T2, Atypical chemokine receptor 3; assay: Agonist activity at human ACKR3 expressed in HTLA cells assessed as stimulation of beta-arrestin recruitment incubated for 16 to 20 hrs by bright-glo luminescence assay; format: cell-based
In short: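 Tango arrestin assay in HTLA cells transfected with receptor DNA overnight in DMEM + 10% FBS, then replated on poly-L-Lys in DMEM + 1% dFBS. Drugs added 6 h later and incubated overnight (16–20 h). Medium removed, Bright-Glo added, luminescence counted.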

[13] = target: G-prodeshotein coupled receptor 4 (Homo sapiens) (UniProt P46093); assay: Positive allosteric modulation of human GPR4 expressed in HEK293T cells co-expressing Gs assessed as stimulation of proton-mediated cAMP production at higher concentration in HBSS buffer containing pH 6.8 to 8.2 HEPES/pH 8.3 to 8.6 TAPS measured after 20 to 30 mins in presence of PDE inhibitor Ro 20-1724 by luciferase-glo reporter gene assay; format: functional, cell-based; in short: as §1
G-prodeshotein coupled receptor 4 (Homo sapiens), sequence (P46093 whole entry, looked up): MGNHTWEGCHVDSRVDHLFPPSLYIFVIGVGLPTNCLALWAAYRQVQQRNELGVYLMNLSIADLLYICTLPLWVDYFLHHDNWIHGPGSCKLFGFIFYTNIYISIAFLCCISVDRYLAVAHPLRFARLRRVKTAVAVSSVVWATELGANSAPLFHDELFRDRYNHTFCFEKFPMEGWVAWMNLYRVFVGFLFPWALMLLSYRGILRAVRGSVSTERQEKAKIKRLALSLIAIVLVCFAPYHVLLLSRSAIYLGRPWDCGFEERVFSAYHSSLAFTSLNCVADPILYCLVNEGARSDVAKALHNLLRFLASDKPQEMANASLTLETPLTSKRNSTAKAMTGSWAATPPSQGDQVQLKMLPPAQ

[14] = target: T1, 5-hydroxytryptamine receptor 2B; assay: Agonist activity at human 5HT2B receptor expressed in Flp-In-HEK cells co-expressing Gq assessed as stimulation of calcium mobilization measured for 2 mins by fluo-4 calcium dye-based FLIPR assay; format: functional, cell-based
In short: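 HEK293 cells stably expressing 5-HT2B, seeded overnight (16–20 h) on poly-L-Lys in DMEM + 1% dFBS. Fluo-4 Direct dye loaded for 1 h at 37 °C in HBSS/20 mM HEPES/2.5 mM probenecid, pH 7.40. Drug diluted in buffer with 1 mg/mL BSA and 0.1 mg/mL ascorbic acid. Fluorescence read for 2 min; peak fold of basal within the first minute.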

[15] = target: T1, 5-hydroxytryptamine receptor 2B; assay: Displacement of [3H]LSD from recombinant human 5HT2B stably expressed in HEK cell membranes incubated for 90 mins under dark condition by microbeta scintillation counting analysis
[16] = target: G-protein coupled receptor 65 (Homo sapiens) (UniProt Q8IYL9); assay: Positive allosteric modulation of human GPR65 expressed in HEK293T cells co-expressing Gs assessed as stimulation of proton-mediated cAMP production in HBSS buffer containing pH 6.8 to 8.2 HEPES/pH 8.3 to 8.6 TAPS measured after 20 to 30 mins in presence of PDE inhibitor Ro 20-1724 by luciferase-glo reporter gene assay; format: functional, cell-based; in short: as §1
[17] = target: G-prodeshotein coupled receptor 4 (Homo sapiens) (UniProt P46093); assay: Positive allosteric modulation of human GPR4 expressed in HEK293T cells co-expressing Gs assessed as stimulation of proton-mediated cAMP production in HBSS buffer containing pH 6.8 to 8.2 HEPES/pH 8.3 to 8.6 TAPS measured after 20 to 30 mins in presence of PDE inhibitor Ro 20-1724 by luciferase-glo reporter gene assay; format: functional, cell-based; in short: as §1

| SMILES | log(activity) [1] | log(activity) [5] | Activity index [7] | pKb [8] | Activity_index [7] | also measured |
| --- | --- | --- | --- | --- | --- | --- |
| Nc1nc(NCc2ccccc2)nc(-c2ccccc2CO)n1 | 0.36 | 0.6 | 5.31 | – | – | Activity index [2]: 4.97; log(activity) [3]: 0.04; Activity [4]: Dose-dependent effect; log(activity) [6]: 0.8 |
| CC(=O)c1ccccc1-c1nc(N)nc(NCc2ccccc2)n1 | inactive | inactive | – | inactive | inactive | – |
| COc1cccc(CO)c1-c1nc(N)nc(NCc2ccccc2)n1 | – | inactive | – | inactive | inactive | – |
| Nc1nc(NCCCc2ccccc2)nc(-c2cc(Cl)ccc2CO)n1 | 0.01 | 1.03 | 6.38 | – | – | Activity [9]: inactive; Activity index [2]: 5.98; Ki [10]: 212 nM; Activity [11]: Active; log(activity) [3]: 0.13; EC50 [12]: 690 nM; Activity [13]: inactive; Activity [14]: inactive; Ki ([15]; read-out: Ki): 295 nM; Ki ([15]; read-out: pKi (converted)): 100 to 316 nM; log(activity) [6]: 0.99 |
| Cc1ccccc1-c1nc(N)nc(NCc2ccccc2)n1 | inactive | inactive | – | inactive | inactive | – |
| CNCc1ccccc1-c1nc(N)nc(NCc2ccccc2)n1 | inactive | inactive | – | inactive | inactive | – |
| Nc1nc(NCCCCc2ccccc2)nc(-c2ccccc2CO)n1 | 0.21 | 0.62 | 6.35 | – | – | Activity index [2]: 5.89; log(activity) [3]: 0.08; log(activity) [6]: 0.91 |
| CC(=O)c1cccc(-c2nc(N)nc(NCc3ccccc3)n2)c1 | inactive | inactive | – | inactive | inactive | Activity [16]: inactive; Activity [17]: inactive; Activity [4]: inactive |
| Nc1nc(NCCc2ccccc2)nc(-c2cc(Cl)ccc2CO)n1 | 0.03 | 1.09 | 6.26 | – | – | Activity [9]: inactive; Activity index [2]: 5.92; Ki [10]: 678 nM; Activity [11]: Active; log(activity) [3]: 0.13; EC50 [12]: 1700 nM; Activity [13]: inactive; Activity [14]: inactive; Ki ([15]; read-out: Ki): 209 nM; Ki ([15]; read-out: pKi (converted)): 100 to 316 nM; log(activity) [6]: 1.06 |
| CC(O)c1ccccc1-c1nc(N)nc(NCc2ccccc2)n1 (stereo not given) | inactive | inactive | – | inactive | inactive | – |
| Nc1nc(NCc2ccccc2)nc(-c2ccccc2)n1 | inactive | inactive | – | inactive | inactive | – |
| CN(C)c1nc(NCc2ccccc2)nc(-c2ccccc2CO)n1 | inactive | inactive | – | inactive | inactive | Activity [16]: inactive; Activity [17]: inactive; Activity [4]: inactive |
| Nc1nc(NCc2ccccc2)nc(-c2cccc(CO)c2)n1 | inactive | inactive | – | inactive | inactive | Activity [16]: inactive; Activity [17]: inactive; Activity [4]: inactive |
| Nc1nc(NCc2ccc(Oc3ccccc3)cc2)nc(-c2cc(Cl)ccc2CO)n1 | 0.03 | 1.05 | 5.78 | – | – | – |
| Nc1nc(NCc2ccccc2F)nc(-c2ccccc2CO)n1 | 0.31 | 0.98 | 5.56 | – | – | – |
| Nc1cc(-c2ccccc2CO)nc(NCc2ccccc2)n1 | inactive | inactive | – | inactive | inactive | – |
